ChEMBL document CHEMBL1212762, “In vivo activity of ceftobiprole in murine skin infections due to Staphylococcus aureus and Pseudomonas aeruginosa” (Antimicrob Agents Chemother, 2010)

Tests used:
Pseudomonas aeruginosa [1] = test: Antimicrobial activity against Pseudomonas aeruginosa OC 4351 infected in immunocompromized SKH1 mouse assessed as log change in bacterial colony forming unit at 1.6 mg/kg/day, sc; format: functional; conditions: route subcutaneous
Method in brief: (§1)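 Female SKH1 hairless mice made neutropenic with ip cyclophosphamide (150 mg/kg 5 days and 100 mg/kg 1 day before infection). 0.2 ml s.c. Cytodex bead (0.1% vol/vol) inoculum in BHI: OC 4351 left flank, OC 4354 right flank. Drug s.c. at 1, 3, 25, 27 h postinfection. Killed at 48 h; skin homogenised in saline, plated on TSA 18 h 37°C; Δlog CFU/g versus inoculum. 5 mice/dose, run twice.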

Pseudomonas aeruginosa [2] = test: Antimicrobial activity against Pseudomonas aeruginosa OC 4351 infected in immunocompromized SKH1 mouse assessed as log change in bacterial colony forming unit at 25 mg/kg/day, sc; format: functional; conditions: route subcutaneous; method in brief: as §1
Pseudomonas aeruginosa [3] = test: Antimicrobial activity against Pseudomonas aeruginosa OC 4351 infected in immunocompromized SKH1 mouse assessed as log change in bacterial colony forming units at 25 mg/kg/day, sc; format: functional; conditions: route subcutaneous; method in brief: as §1
Pseudomonas aeruginosa [4] = test: Antimicrobial activity against Pseudomonas aeruginosa OC 4351 infected in immunocompromized SKH1 mouse assessed as log change in bacterial colony forming unit at 100 mg/kg/day, sc; format: functional; conditions: route subcutaneous; method in brief: as §1
Pseudomonas aeruginosa [5] = test: Antimicrobial activity against Pseudomonas aeruginosa OC 4354 infected in immunocompromized SKH1 mouse assessed as log change in bacterial colony forming unit at 1.6 mg/kg/day, sc; format: functional; conditions: route subcutaneous; method in brief: as §1
Pseudomonas aeruginosa [6] = test: Antimicrobial activity against Pseudomonas aeruginosa OC 4354 infected in immunocompromized SKH1 mouse assessed as log change in bacterial colony forming unit at 6.2 mg/kg/day, sc; format: functional; conditions: route subcutaneous; method in brief: as §1
Pseudomonas aeruginosa [7] = test: Antimicrobial activity against Pseudomonas aeruginosa OC 4354 infected in immunocompromized SKH1 mouse assessed as log change in bacterial colony forming unit at 25 mg/kg/day, sc; format: functional; conditions: route subcutaneous; method in brief: as §1
Pseudomonas aeruginosa [8] = test: Antimicrobial activity against Pseudomonas aeruginosa OC 4354 infected in immunocompromized SKH1 mouse assessed as log change in bacterial colony forming unit at 100 mg/kg/day, sc; format: functional; conditions: route subcutaneous; method in brief: as §1
[9] = Tmax in immunocompromized SKH1 mouse plasma at 50 mg/kg, sc; format: ADME, organism-based; parameters: dose 50 mg/kg, route subcutaneous
Method in brief: (§2)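 Female SKH1 hairless mice, immunocompetent or cyclophosphamide-neutropenic, infected s.c. with MRSA OC 8525 or P. aeruginosa OC 4354 on the Cytodex beads (left flank), sterile beads on the right. Single dose 24 h later: s.c. at the nape, or linezolid 50 mg/kg oral. Plasma and skin (DMSO homogenate) sampled over time, HPLC with diode array.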

Plasma [10] = test: fCmax in immunocompromized SKH1 mouse plasma at 50 mg/kg, sc; format: ADME, organism-based; parameters: dose 50 mg/kg, route subcutaneous; conditions: in vivo; method in brief: as §2
Plasma [11] = test: fAUC (0-infinity) in immunocompromized SKH1 mouse plasma at 50 mg/kg, sc; format: ADME, organism-based; parameters: dose 50 mg/kg, route subcutaneous; conditions: in vivo; method in brief: as §2
Pseudomonas aeruginosa [12] = test: Antimicrobial activity against Pseudomonas aeruginosa OC 4351 assessed as inhibition of growth by broth microdilution method; format: functional
Pseudomonas aeruginosa [13] = test: Antimicrobial activity against Pseudomonas aeruginosa OC 4354 assessed as inhibition of growth by broth microdilution method; format: functional
[14] = Ratio of fAUC to MIC in Staphylococcus aureus OC 4172 infected sc dosed SKH1 mouse; format: functional
Method in brief: (§3)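 Free-drug plasma AUC, converted from μg·min/ml to μg·h/ml, divided by the MIC of the infecting S. aureus strain.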

[15] = Ratio of fAUC to MIC in Staphylococcus aureus OC 8525 infected sc dosed SKH1 mouse; format: functional; method in brief: as §3
[16] = Protein binding in mouse plasma; format: ADME, cell-free; conditions: read-out: PPB (converted)
[17] = Half life in immunocompetent SKH1 mouse plasma at 50 mg/kg, po; format: ADME, organism-based; parameters: dose 50 mg/kg, route oral; method in brief: as §2
[18] = Tmax in immunocompetent SKH1 mouse plasma at 50 mg/kg, po; format: ADME, organism-based; parameters: dose 50 mg/kg, route oral; method in brief: as §2
Plasma [19] = test: fCmax in immunocompetent SKH1 mouse plasma at 50 mg/kg, po; format: ADME, organism-based; parameters: dose 50 mg/kg, route oral; conditions: in vivo; method in brief: as §2
Plasma [20] = test: fAUC (0-infinity) in immunocompetent SKH1 mouse plasma at 50 mg/kg, po; format: ADME, organism-based; parameters: dose 50 mg/kg, route oral; conditions: in vivo; method in brief: as §2
Staphylococcus aureus [21] = test: Antimicrobial activity against methicillin-resistant Staphylococcus aureus OC 8525 infected immunocompetent SKH1 mouse assessed as lesion volume at 25 mg/kg/day, sc measured after 48 hrs postinfection (reference value: 1535 mm3); conditions: route subcutaneous
Staphylococcus aureus [22] = test: Antimicrobial activity against methicillin-resistant Staphylococcus aureus OC 8525 infected immunocompetent SKH1 mouse assessed as lesion volume at 1.6 mg/kg/day, sc measured after 48 hrs postinfection (reference value: 1535 mm3); conditions: route subcutaneous
Staphylococcus aureus [23] = test: Antimicrobial activity against methicillin-resistant Staphylococcus aureus OC 8525 infected immunocompetent SKH1 mouse assessed as lesion volume at 6.2 mg/kg/day, sc measured after 48 hrs postinfection (reference value: 1535 mm3); conditions: route subcutaneous
Staphylococcus aureus [24] = test: Antimicrobial activity against methicillin-resistant Staphylococcus aureus OC 8525 infected immunocompetent SKH1 mouse assessed as lesion volume at 100 mg/kg/day, sc measured after 48 hrs postinfection (reference value: 1535 mm3); conditions: route subcutaneous
Staphylococcus aureus [25] = test: Antimicrobial activity against methicillin-susceptible Staphylococcus aureus Smith OC 4172 infected immunocompetent SKH1 mouse assessed as lesion volume at 25 mg/kg/day, sc measured after 48 hrs postinfection (reference value: 1181 mm3); conditions: route subcutaneous
Staphylococcus aureus [26] = test: Antimicrobial activity against methicillin-susceptible Staphylococcus aureus Smith OC 4172 infected immunocompetent SKH1 mouse assessed as lesion volume at 1.6 mg/kg/day, sc measured after 48 hrs postinfection (reference value: 1181 mm3); conditions: route subcutaneous
Staphylococcus aureus [27] = test: Antimicrobial activity against methicillin-susceptible Staphylococcus aureus Smith OC 4172 infected immunocompetent SKH1 mouse assessed as lesion volume at 6.2 mg/kg/day, sc measured after 48 hrs postinfection (reference value: 1181 mm3); conditions: route subcutaneous

Which results are given for `CO/N=C(\C(=O)N[C@@H]1C(=O)N2C(C(=O)[O-])=C(C[N+]3(C)CCCC3)CS[C@H]12)c1csc(N)n1`?
deltalog10CFU (Pseudomonas aeruginosa [1]): 2.1; deltalog10CFU (Pseudomonas aeruginosa [2]): 2.1; deltalog10CFU (Pseudomonas aeruginosa [3]): 1.8; deltalog10CFU (Pseudomonas aeruginosa [4]): 1; deltalog10CFU (Pseudomonas aeruginosa [5]): 1.7; deltalog10CFU (Pseudomonas aeruginosa [6]): 2.9; deltalog10CFU (Pseudomonas aeruginosa [7]): 1.7; deltalog10CFU (Pseudomonas aeruginosa [8]): 1.7; Tmax [9]: 7.5 min; fCmax (Plasma [10]): 66 µg/mL; fAUC (Plasma [11]): 1790 µg·min/mL; MIC (Pseudomonas aeruginosa [12]): 4 µg/mL; MIC (Pseudomonas aeruginosa [13]): 32 µg/mL

With `CC(=O)NC[C@H]1CN(c2ccc(N3CCOCC3)c(F)c2)C(=O)O1` [LINEZOLID] as the compound, how does the fAUC/MIC [14] read?
Its fAUC/MIC is 898.

What about the fAUC/MIC [15] of the same compound?
The fAUC/MIC was 449.

And the fraction unbound [16]?
The fraction unbound was 0.68.

What about the half-life [17] of the same compound?
Its half-life is 102 min.

What about the Tmax [18] of the same compound?
Its Tmax is 30 min.

And the fCmax (Plasma [19])?
Its fCmax is 14 µg/mL.

What about the fAUC (Plasma [20]) of the same compound?
The fAUC was 1795 µg·min/mL.

What about the Activity (Staphylococcus aureus [21]) of the same compound?
Its Activity is 932 mm3.

What about the Activity (Staphylococcus aureus [22]) of the same compound?
The Activity was 1644 mm3.

And the Activity (Staphylococcus aureus [23])?
The Activity was 1277 mm3.

What about the Activity (Staphylococcus aureus [24]) of the same compound?
Its Activity is 858 mm3.

What about the Activity (Staphylococcus aureus [25]) of the same compound?
The Activity was 1018 mm3.

What about the Activity (Staphylococcus aureus [26]) of the same compound?
The Activity was 1407 mm3.

What about the Activity (Staphylococcus aureus [27]) of the same compound?
Its Activity is 1234 mm3.
